Experimental data of several laboratories.
Target: Homeodomain-interacting protein kinase 4 (HIPK4, Homo sapiens, UniProt Q8NE63)
Sequence (Q8NE63 1-616, as in one of the studies): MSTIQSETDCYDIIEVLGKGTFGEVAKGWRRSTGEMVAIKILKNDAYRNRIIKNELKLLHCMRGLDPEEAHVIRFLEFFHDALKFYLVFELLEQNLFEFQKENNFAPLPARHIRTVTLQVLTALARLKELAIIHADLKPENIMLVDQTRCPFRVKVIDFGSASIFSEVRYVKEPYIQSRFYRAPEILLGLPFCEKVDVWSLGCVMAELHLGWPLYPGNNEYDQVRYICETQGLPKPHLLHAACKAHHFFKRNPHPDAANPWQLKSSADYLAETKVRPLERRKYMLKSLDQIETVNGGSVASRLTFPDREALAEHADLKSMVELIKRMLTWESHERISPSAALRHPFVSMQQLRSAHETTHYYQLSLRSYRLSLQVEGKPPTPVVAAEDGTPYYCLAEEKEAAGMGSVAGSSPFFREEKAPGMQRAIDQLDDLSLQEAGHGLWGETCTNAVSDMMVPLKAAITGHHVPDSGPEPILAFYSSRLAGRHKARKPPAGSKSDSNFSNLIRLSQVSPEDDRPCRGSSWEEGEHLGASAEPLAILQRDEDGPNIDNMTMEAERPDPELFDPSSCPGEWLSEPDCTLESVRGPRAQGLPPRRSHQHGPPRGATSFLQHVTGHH

Compound	assay	setting	quantity	result
Cc1nn(C)cc1-c1nc2c(N3CCN(Cc4ccc(Cl)cc4)CC3)c(Cl)cnc2[nH]1	binding, competition with immobilised ligand	1 µM	remaining binding	85%
COc1ncccc1-c1cnn2ccc(N3CCN(C(=O)OC(C)C)CC3)nc12	binding, competition with immobilised ligand	1 µM	remaining binding	99%
Cn1cncc1[C@](O)(COc1ccc(C#N)cc1-c1ccc(OC(F)(F)F)cc1)c1ccc(C#N)cc1	cell-free assay, competition with immobilised ligand	1 µM	remaining binding	86%
Nc1ncc(-c2nc(N3CCOCC3)nc(N3CCOCC3)n2)c(C(F)F)n1	binding, competition with immobilised ligand	10 µM	remaining binding	100%
O=c1[nH]c2ccccc2n1C1CCN(Cc2ccc(-c3[nH]c4cc5ncnc5cc4nc3-c3ccccc3)cc2)CC1	cell-free assay	0.5 µM	remaining signal	99.3%
Cn1cc(-c2cccc(N3CCc4c(sc5c4CC(C)(C)C5)C3=O)c2CO)cc(Nc2ccncn2)c1=O	enzyme activity, inhibitor	1 µM	inhibition	11%
CC(C)(C)c1cc(C=C(C#N)C#N)cc(Br)c1O	enzyme activity, inhibitor	0.5 µM	remaining activity	103%
Cn1cc(-c2cc(F)cc(N3CCn4c(cc5c4CCCC5)C3=O)c2CO)cc(Nc2ccc(N3CCN(C4COC4)CC3)cn2)c1=O	enzyme activity, inhibitor	0.1 µM	inhibition	11%
